Reference: ChEMBL document CHEMBL4837222, “Design and synthesis of novel benzothiophene analogs as selective estrogen receptor covalent antagonists against breast cancer” (Eur J Med Chem, 2021)
The source made the active and inactive calls. The calls are words filed in the database; no cut-off is given here.

Assays:
[1] = tested on: MCF7; test: Downregulation of ERalpha expression in human MCF7 cells at 0.5 uM incubated for 24 hrs by Western blot assay; assay type: functional, cell-based
In short: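 MCF-7 cells were kept in phenol red-free DMEM/F12 with 10% serum for 72 h before plating, then treated at 125, 250 and 500 nM for 24 h. Cells were lysed in RIPA buffer, protein was measured by BCA, and equal amounts were run on 10% SDS-PAGE and transferred to PVDF. ERα band intensity was normalized to GAPDH in each repeat.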

[2] = tested on: MCF7; test: Antiproliferative activity against human MCF7 cells assessed as reduction in cell growth incubated for 48 hrs by CCK8 assay; assay type: functional, cell-based; details: MCF7, 48 h
In short: (§1)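 CCK-8 viability assay. Cells seeded at 4000/well in 10% FBS medium for 24 h, then given compound diluted from DMSO stocks into 2% FBS medium at 100, 50, 25, 12.5, 6.25 and 3.125 µM (0.1% DMSO final). After 48 h, CCK-8 was added (0.5 mg/mL) for 2 h at 37 °C and OD450 read. Triplicates; IC50 fitted from mean viability.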

[3] = tested on: Ishikawa; test: Antiproliferative activity against human Ishikawa cells assessed as reduction in cell growth incubated for 48 hrs by CCK8 assay; assay type: functional, cell-based; in short: as §1
[4] = tested on: MDA-MB-231; test: Antiproliferative activity against human MDA-MB-231 cells assessed as reduction in cell growth incubated for 48 hrs by CCK8 assay; assay type: functional, cell-based; details: MDA-MB-231, 48 h; in short: as §1
[5] = tested on: MCF7; test: Downregulation of ERalpha expression in human MCF7 cells at 5 uM incubated for 24 hrs by DAPI staining based immunofluorescence microscopy; assay type: functional, cell-based
In short: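 MCF-7 cells on glass slides treated 24 h at 5 µM, washed with PBS and fixed with pre-cooled acetone. ERα immunostained with a red fluorescent label, nuclei counterstained with DAPI; ERα fluorescence intensity quantified.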

[6] = biological target: T1, Estrogen receptor (Homo sapiens) (UniProt P03372); test: Covalent antagonist activity at ERalpha in human MCF7 cells assessed as decrease in estradiol-induced TFF1 mRNA expression level at 0.25 to 10 uM measured after 24 hrs by RT-PCR analysis; assay type: cell-based; details: filed as antagonist, dose 0.25-10 µM
T1 sequence (whole entry): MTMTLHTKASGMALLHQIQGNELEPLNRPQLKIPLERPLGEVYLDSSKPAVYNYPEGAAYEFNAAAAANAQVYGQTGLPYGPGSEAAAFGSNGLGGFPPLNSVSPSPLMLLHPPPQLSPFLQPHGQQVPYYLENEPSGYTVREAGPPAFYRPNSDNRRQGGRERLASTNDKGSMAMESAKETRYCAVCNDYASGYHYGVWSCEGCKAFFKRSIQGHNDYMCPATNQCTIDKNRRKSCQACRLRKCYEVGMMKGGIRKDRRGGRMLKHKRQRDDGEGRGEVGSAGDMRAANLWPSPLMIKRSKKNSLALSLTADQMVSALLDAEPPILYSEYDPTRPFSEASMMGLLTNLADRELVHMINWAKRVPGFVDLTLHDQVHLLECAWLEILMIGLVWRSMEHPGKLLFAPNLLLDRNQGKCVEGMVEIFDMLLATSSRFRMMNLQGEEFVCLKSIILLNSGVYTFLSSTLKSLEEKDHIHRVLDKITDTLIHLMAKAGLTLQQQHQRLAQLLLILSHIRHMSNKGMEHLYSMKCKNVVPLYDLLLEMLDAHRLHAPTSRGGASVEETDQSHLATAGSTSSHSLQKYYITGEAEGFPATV
In short: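 MCF-7 cells stimulated with estradiol, then co-incubated 24 h with compound at 0.25, 0.5, 1 and 10 µM. RNA was reverse-transcribed and GREB1 or TFF1 measured by SYBR Green qPCR: 95 °C 10 min, then 40 cycles of 95 °C 5 s, 60 °C 60 s, 95 °C 15 s. Normalised to GAPDH, ΔΔCT method.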

[7] = biological target: T1, Estrogen receptor (Homo sapiens); test: Covalent antagonist activity at ERalpha receptor in human ishikawa cells assessed as suppression of E2-stimulated PGR expression at 0.25 to 10 uM measured after 3 days by RT-PCR analysis; assay type: cell-based; details: filed as antagonist, dose 0.25-10 µM, time 3.0 day
In short: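 Ishikawa cells stimulated with E2 and exposed 3 days to compound at 0.25, 0.5, 1 and 10 µM. PGR mRNA quantified by SYBR Green real-time PCR, normalised to GAPDH, ΔΔCT method.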

[8] = tested on: MCF7; test: Induction of apoptosis in human MCF7 cells assessed as live cells at 1 uM incubated for 24 hrs by AnnexinV-FITC/propidium iodide staining based flow cytometric analysis (reference value: 98.1%); assay type: functional
[9] = tested on: MCF7; test: Induction of apoptosis in human MCF7 cells assessed as late apoptotic cells at 1 uM incubated for 24 hrs by AnnexinV-FITC/propidium iodide staining based flow cytometric analysis (reference value: 0.7%); assay type: functional
[10] = tested on: MCF7; test: Induction of apoptosis in human MCF7 cells assessed as necrotic cells at 1 uM incubated for 24 hrs by AnnexinV-FITC/propidium iodide staining based flow cytometric analysis (reference value: 0.4%); assay type: functional
[11] = tested on: MCF7; test: Induction of apoptosis in human MCF7 cells assessed as live cells at 5 uM incubated for 24 hrs by AnnexinV-FITC/propidium iodide staining based flow cytometric analysis (reference value: 98.1%); assay type: functional
[12] = tested on: MCF7; test: Induction of apoptosis in human MCF7 cells assessed as early apoptotic cells at 5 uM incubated for 24 hrs by Annexin-V-FITC/propidium iodide staining based flow cytometric analysis (reference value: 0.8%); assay type: functional
[13] = tested on: MCF7; test: Induction of apoptosis in human MCF7 cells assessed as late apoptotic cells at 5 uM incubated for 24 hrs by AnnexinV-FITC/propidium iodide staining based flow cytometric analysis (reference value: 0.7%); assay type: functional
[14] = tested on: MCF7; test: Induction of apoptosis in human MCF7 cells assessed as necrotic cells at 5 uM incubated for 24 hrs by AnnexinV-FITC/propidium iodide staining based flow cytometric analysis (reference value: 0.4%); assay type: functional
[15] = tested on: MCF7; test: Induction of apoptosis in human MCF7 cells assessed as live cells at 10 uM incubated for 24 hrs by AnnexinV-FITC/propidium iodide staining based flow cytometric analysis (reference value: 98.1%); assay type: functional
[16] = tested on: MCF7; test: Induction of apoptosis in human MCF7 cells assessed as late apoptotic cells at 10 uM incubated for 24 hrs by AnnexinV-FITC/propidium iodide staining based flow cytometric analysis (reference value: 0.7%); assay type: functional
[17] = tested on: MCF7; test: Induction of apoptosis in human MCF7 cells assessed as necrotic cells at 10 uM incubated for 24 hrs by AnnexinV-FITC/propidium iodide staining based flow cytometric analysis (reference value: 0.4%); assay type: functional
[18] = tested on: MCF7; test: Cell cycle arrest in human MCF7 cells assessed as accumulation at G0/G1 phase at 1 uM measured after 48 hrs by propidium iodide staining based flow cytometric analysis (reference value: 24.44%); assay type: functional
[19] = tested on: MCF7; test: Cell cycle arrest in human MCF7 cells assessed as accumulation at G2/M phase at 1 uM measured after 48 hrs by propidium iodide staining based flow cytometric analysis (reference value: 12.24%); assay type: functional
[20] = tested on: MCF7; test: Cell cycle arrest in human MCF7 cells assessed as accumulation at S phase at 5 uM measured after 48 hrs by propidium iodide staining based flow cytometric analysis (reference value: 63.32%); assay type: functional
[21] = Lipophilicity, logD of compound; assay type: physicochemical; details: octanol/water
[22] = Half life in rat plasma; assay type: ADME, cell-free
[23] = Half life in rat liver microsomes; assay type: ADME, Microsome
[24] = Intrinsic clearance in rat; assay type: ADME

SMILES: O=C(/C=C/CNCCOc1ccc(Oc2c(-c3ccc(F)cc3)sc3cc(O)ccc23)cc1)N1CCC1
- inhibition [1]: Active
- IC50 [2]: 7.34 µM
- IC50 [3]: 6.56 µM
- IC50 [4]: > 50 µM
- inhibition [5]: Active
- inhibition [6]: Dose-Dependent Effect
- inhibition [7]: Active
- Activity [8]: 97.8%
- Activity [9]: 1.2%
- Activity [10]: 0.2%
- Activity [11]: 87.9%
- Activity [12]: 5.3%
- Activity [13]: 6.4%
- Activity [14]: 0.4%
- Activity [15]: 73.6%
- Activity [16]: 13.2%
- Activity [17]: 0.5%
- Activity [18]: 31.21%
- Activity [19]: 17.36%
- Activity [20]: 46.98%
- logD [21]: 1.67
- half-life [22]: 17 h
- half-life [23]: 0.636 h
- CLint scaled [24]: 65.1 mL/min/kg
